Laboratory results reported in publication PMC6810698 (European journal of nuclear medicine and molecular imaging, 2019).
Like-named read-outs stand apart in the source and are kept apart here.

Experiments:
[1] = target: T1, SV2A (Macaca mulatta, UniProt H9EQH8); type: in vivo, rhesus monkeys (Macaca mulatta); conditions: for Regional distribution volume (VT): 1TC model; for Regional non-displaceable binding potential (BPND): baseline scans (n = 4), reference region centrum semiovale
In short: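 Fasted rhesus monkeys were immobilised with ketamine (10 mg/kg im) and maintained on isoflurane (1.5–2.5% in oxygen). Radiotracer was infused iv over 3 min after a transmission scan, and dynamic list-mode data were collected for 120 min. MR-defined ROIs gave time–activity curves. VT came from a 1TC model with metabolite-corrected arterial plasma input, and BPND from VT with centrum semiovale as reference.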

[2] = target: human SV2A protein; conditions: cited from earlier work
[3] = target: T1, SV2A; test: SV2A occupancy from occupancy plot; type: in vivo, rhesus monkeys (Macaca mulatta); conditions: 0.15 mg/kg UCB-J, 10 min before 5-[^18F]UCB-J injection
In short: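 Baseline and blocking PET scans were run with iv radiotracer and arterial input. Regional VT came from 1TC kinetic modelling. Occupancy was derived from an occupancy plot of baseline regional VT against the baseline-minus-blocking VT difference.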

[4] = target: T1, SV2A; conditions: same dose of UCB-J (0.15 mg/kg), measured with [^11C]UCB-J; cited from earlier work
[5] = Radiotracer free fraction; type: in vitro ADME, rhesus monkeys (Macaca mulatta); conditions: ultrafiltration; rhesus monkey plasma; n = 4
In short: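 Plasma ultrafiltration was used. fP was taken as filtrate radioactivity concentration divided by total plasma activity, measured in triplicate per scan.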

[6] = Plasma metabolite analysis; type: in vivo, rhesus monkeys (Macaca mulatta); conditions: 30 min after injection; rhesus monkey arterial plasma; n = 4
[7] = baseline scan, centrum semiovale
[8] = baseline scan, cingulate cortex
[9] = baseline scan, nucleus accumbens
[10] = baseline scan, occipital cortex

T1 sequence (H9EQH8 1-742): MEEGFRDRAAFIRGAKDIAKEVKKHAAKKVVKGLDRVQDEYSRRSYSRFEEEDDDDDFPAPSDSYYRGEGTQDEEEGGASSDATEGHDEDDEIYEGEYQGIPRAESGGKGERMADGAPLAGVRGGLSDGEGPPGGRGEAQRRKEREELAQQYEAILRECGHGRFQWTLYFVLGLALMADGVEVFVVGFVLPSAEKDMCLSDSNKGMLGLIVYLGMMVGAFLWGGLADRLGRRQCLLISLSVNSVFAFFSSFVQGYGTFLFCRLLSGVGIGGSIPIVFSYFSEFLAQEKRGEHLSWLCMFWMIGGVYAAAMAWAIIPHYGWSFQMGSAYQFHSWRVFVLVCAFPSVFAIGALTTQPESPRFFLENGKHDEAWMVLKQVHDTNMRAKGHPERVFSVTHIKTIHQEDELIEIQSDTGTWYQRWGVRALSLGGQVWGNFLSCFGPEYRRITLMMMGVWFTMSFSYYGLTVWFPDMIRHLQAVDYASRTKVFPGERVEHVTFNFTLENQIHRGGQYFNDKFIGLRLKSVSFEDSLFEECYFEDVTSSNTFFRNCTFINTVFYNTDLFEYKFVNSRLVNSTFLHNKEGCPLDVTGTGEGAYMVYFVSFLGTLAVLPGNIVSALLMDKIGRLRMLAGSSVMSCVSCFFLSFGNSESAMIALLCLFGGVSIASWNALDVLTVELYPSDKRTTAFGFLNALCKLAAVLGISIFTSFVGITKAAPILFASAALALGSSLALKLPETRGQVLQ

Regional distribution volume (VT) ([1]; baseline scan, amygdala)	Regional distribution volume (VT) ([1]; baseline scan, brainstem)	Regional distribution volume (VT) ([1]; baseline scan, caudate)	Regional distribution volume (VT) [1, 7]	Regional distribution volume (VT) ([1]; baseline scan, cerebellum)	Regional distribution volume (VT) [1, 8]	Regional distribution volume (VT) ([1]; baseline scan, frontal cortex)	Regional distribution volume (VT) ([1]; baseline scan, globus pallidus)	Regional distribution volume (VT) ([1]; baseline scan, hippocampus)	Regional distribution volume (VT) ([1]; baseline scan, insula)	Regional distribution volume (VT) [1, 9]	Regional distribution volume (VT) [1, 10]	Regional distribution volume (VT) ([1]; baseline scan, pons)	Regional distribution volume (VT) ([1]; baseline scan, putamen)	Regional distribution volume (VT) ([1]; baseline scan, temporal cortex)	Regional distribution volume (VT) ([1]; baseline scan, thalamus)	Structure (SMILES)	pIC50, binding affinity to human SV2A protein [2]	also measured
5.0 mL/cm^−3	5.7 mL/cm^−3	6.6 mL/cm^−3	6.9 mL/cm^−3	5.7 mL/cm^−3	7.2 mL/cm^−3	7.2 mL/cm^−3	6.3 mL/cm^−3	5.7 mL/cm^−3	6.8 mL/cm^−3	6.3 mL/cm^−3	6.6 mL/cm^−3	6.1 mL/cm^−3	6.6 mL/cm^−3	6.5 mL/cm^−3	6.3 mL/cm^−3	Cc1cnccc1CN1C[C@H](c2cc(F)c(F)c([18F])c2)CC1=O [(S)-5-[^18F]3, 4-(3,4-Difluoro-5-(fluoro-^18F)phenyl)-1-((3-methylpyridin-4-yl)methyl)pyrrolidin-2-one]	–	specific binding in brain ([1]; baseline scan, n = 1): lack of specific binding
–	–	–	–	–	–	–	–	–	–	–	–	–	–	–	–	Cc1cnccc1CN1C[C@H](c2cc(F)c(F)c(F)c2)CC1=O [(S)-enantiomer]	7.1	–
–	–	–	–	–	–	–	–	–	–	–	–	–	–	–	–	Cc1cnccc1CN1C[C@@H](c2cc(F)c(F)c(F)c2)CC1=O [UCB-J]	8.2	SV2A occupancy by UCB-J [3]: 73%; SV2A occupancy by UCB-J [4]: 87%
24.1 ± 2.2 mL/cm^−3	20.1 ± 2.8 mL/cm^−3	40.3 ± 6.1 mL/cm^−3	11.1 ± 1.6 mL/cm^−3	30.5 ± 3.5 mL/cm^−3	47.3 ± 7.5 mL/cm^−3	48.9 ± 7.4 mL/cm^−3	24.5 ± 3.1 mL/cm^−3	31.3 ± 2.3 mL/cm^−3	47.7 ± 7.5 mL/cm^−3	45.7 ± 6.2 mL/cm^−3	45.1 ± 6.9 mL/cm^−3	19.8 ± 2.7 mL/cm^−3	40.1 ± 6.8 mL/cm^−3	42.8 ± 6.7 mL/cm^−3	36.2 ± 5.2 mL/cm^−3	[11CH3]c1cnccc1CN1C[C@@H](c2cc(F)c(F)c(F)c2)CC1=O [[^11C]UCB-J]	–	Regional non-displaceable binding potential (BPND) ([1]; amygdala): 1.2 ± 0.4; Regional non-displaceable binding potential (BPND) ([1]; brainstem): 0.8 ± 0.2; Regional non-displaceable binding potential (BPND) ([1]; caudate): 2.7 ± 0.7; Regional non-displaceable binding potential (BPND) ([1]; cerebellum): 1.8 ± 0.3; Regional non-displaceable binding potential (BPND) ([1]; cingulate cortex): 3.3 ± 0.9; Regional non-displaceable binding potential (BPND) ([1]; frontal cortex): 3.5 ± 0.9; Regional non-displaceable binding potential (BPND) ([1]; globus pallidus): 1.2 ± 0.2; Regional non-displaceable binding potential (BPND) ([1]; hippocampus): 1.9 ± 0.3; Regional non-displaceable binding potential (BPND) ([1]; insula): 3.3 ± 0.8; Regional non-displaceable binding potential (BPND) ([1]; nucleus accumbens): 3.2 ± 0.7; Regional non-displaceable binding potential (BPND) ([1]; occipital cortex): 3.1 ± 0.7; Regional non-displaceable binding potential (BPND) ([1]; pons): 0.8 ± 0.2; Regional non-displaceable binding potential (BPND) ([1]; putamen): 2.6 ± 0.5; Regional non-displaceable binding potential (BPND) ([1]; temporal cortex): 2.9 ± 0.6; Regional non-displaceable binding potential (BPND) ([1]; thalamus): 2.3 ± 0.7; BPND values in all brain regions ([1]; baseline scans, all brain regions): > 0.75; plasma free fraction (fp) [5]: 43 ± 5%; intact parent radiotracer in plasma (parent fraction) [6]: 47 ± 12%
–	–	–	–	–	–	–	–	–	–	–	–	–	–	–	–	CC[C@@H](C(N)=O)N1CCCC1=O [levetiracetam]	–	displacement of [^18F]UCB-J binding ([1]; levetiracetam 30 mg/kg i.v. at 90 min after radiotracer administration, 180-min scan with 5-[^18F]UCB-J): rapid reduction in radiotracer binding
